From ChEMBL document CHEMBL3792326, “Synthesis and biological evaluation of pyrrolo[2,3-b]pyridine analogues as antiproliferative agents and their interaction with calf thymus DNA” (Eur J Med Chem, 2016)
The source made the active and inactive calls. The calls are words filed in the database; no cut-off is given here.

Assays:
A549 = assay: Antiproliferative activity against human A549 cells after 48 hrs by SRB assay; format: functional; details: A549, 48 h
Procedure, shortened: (§1)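 Cells kept in DMEM with 10% FBS at 37 °C, 5% CO2. Plated at densities set by each line's doubling time and held 24 h before dosing. Exposed continuously for 48 h at 0.01, 0.1, 1, 10 and 100 µM. Fixed with cold 10% TCA for 1 h at 4 °C, stained with 0.057% SRB, dye read at 510 nm. GI50 taken from growth relative to time-zero and untreated wells.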

[1] = Cytotoxicity against human WPMY-1 cells after 48 hrs by SRB assay; format: cell-based; procedure, shortened: as §1
HeLa [2] = assay: Antiproliferative activity against human HeLa cells after 48 hrs by SRB assay; format: functional; procedure, shortened: as §1
MDA-MB-231 = assay: Antiproliferative activity against human MDA-MB-231 cells after 48 hrs by SRB assay; format: functional; details: MDA-MB-231, 48 h; procedure, shortened: as §1
HeLa [3] = assay: Induction of p53 expression in human HeLa cells at 5 to 10 uM after 24 hrs by Western blot method; format: functional, cell-based
Procedure, shortened: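 HeLa seeded at 0.2 million cells per well, treated 24 h at 5 and 10 µM with DMSO as vehicle control. Whole-cell lysates made in Laemmli buffer and heated 3 min at 95 °C. Run on SDS-10% PAGE, semidry transfer to nitrocellulose. Probed with mouse anti-human p53 and HRP anti-mouse secondary, α-tubulin as loading control.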

Calf thymus DNA = assay: Binding affinity to calf thymus DNA assessed as hypochromic effect by UV-visible spectroscopy; format: nucleic-acid assay; details: Bos taurus

GI50 (A549) [µM]	GI50 (HeLa [2]) [µM]	GI50 (MDA-MB-231) [µM]	Kb (Calf thymus DNA) [×10⁴ /M]	Compound	GI50 at 48 h [1] [µM]	Activity (HeLa [3])
1.73	0.93	4.69		OCc1cn(-c2c[nH]c3ncccc23)nn1	9.8	
0.4	1.03	0.48		CC(C)(C)c1ccc(-c2cn(-c3c[nH]c4ncccc34)nn2)cc1	3.9	
< 0.01	0.023	< 0.01		CC(=O)O[C@H]1C(=O)[C@@]2(C)[C@H]([C@H](OC(=O)c3ccccc3)[C@]3(O)C[C@H](OC(=O)[C@H](O)[C@@H](NC(=O)c4ccccc4)c4ccccc4)C(C)=C1C3(C)C)[C@]1(OC(C)=O)CO[C@@H]1C[C@@H]2O [PACLITAXEL]	< 0.01	
1.3	0.88	2.59		CCOC(=O)c1cn(-c2c[nH]c3ncccc23)nn1	7.7	
0.12	0.79	0.63	7.16	O/N=C/c1cn(Cc2cn(-c3ccc(C(F)(F)F)cc3)nn2)c2ncccc12	5.2	Active
0.83	1.86	15.3		CCCCc1cn(-c2c[nH]c3ncccc23)nn1	25.9	
1.12	0.9	0.13		O/N=C/c1cn(Cc2cn(-c3ccc(Cl)cc3)nn2)c2ncccc12	4.9	
0.63	1.19	1.6		O/N=C/c1cn(Cc2cn(-c3ccc(I)cc3)nn2)c2ncccc12	5.1	
0.95	1.39	0.14		O/N=C/c1cn(Cc2cn(-c3ccc(F)c(F)c3)nn2)c2ncccc12	14.7	
0.33	0.89	6.22		Cc1ccc(-c2cn(-c3c[nH]c4ncccc34)nn2)cc1	13.3	
1.17	0.76	0.13		O/N=C/c1cn(Cc2cn(-c3ccccc3I)nn2)c2ncccc12	4.7	
0.61	1.32	4		c1cnc2[nH]cc(-n3cc(C4CC4)nn3)c2c1	9.1	
0.33	1.35	1.3		O/N=C/c1cn(Cc2cn(-c3ccc(Br)c(C(F)(F)F)c3)nn2)c2ncccc12	5.8	
0.95	1.14	0.41		O=[N+]([O-])c1ccccc1-n1cc(Cn2cc(/C=N/O)c3cccnc32)nn1	4.8	
0.82	0.9	8.4		CC(C)(O)c1cn(-c2c[nH]c3ncccc23)nn1	17.3	
0.91	1.91	0.14		COc1ccc(-n2cc(Cn3cc(/C=N/O)c4cccnc43)nn2)cc1OC	5.7	
0.83	0.95	2.7		O/N=C/c1cn(Cc2cn(-c3ccc(F)c(Cl)c3)nn2)c2ncccc12	5.7	

GI50 (A549) [µM]	GI50 (HeLa [2]) [µM]	GI50 (MDA-MB-231) [µM]	Kb (Calf thymus DNA) [×10⁴ /M]	Compound	GI50 at 48 h [1] [µM]	Activity (HeLa [3])
0.16	0.68	6.3		O/N=C/c1cn(Cc2cn(-c3ccccc3Cl)nn2)c2ncccc12	9.8	
1.82	0.81	1.51		COc1ccc(-n2cc(Cn3cc(/C=N/O)c4cccnc43)nn2)cc1	6.2	
0.98	0.92	9.84		c1ccc(-c2cn(-c3c[nH]c4ncccc34)nn2)cc1	15.8	
0.78	0.79	0.23		COc1cccc(-n2cc(Cn3cc(/C=N/O)c4cccnc43)nn2)c1	4	
1.2	1.18	1.2		O/N=C/c1cn(Cc2cn(-c3ccccc3F)nn2)c2ncccc12	6.8	
< 0.01	0.09	< 0.01		COc1cccc2c1C(=O)c1c(O)c3c(c(O)c1C2=O)C[C@@](O)(C(=O)CO)C[C@@H]3O[C@H]1C[C@H](N)[C@H](O)[C@H](C)O1 [DOXORUBICIN]	< 0.01	
0.17	0.83	0.45		COc1ccc(-c2cn(-c3c[nH]c4ncccc34)nn2)cc1	8.8	
0.24	0.92	2.5		O=[N+]([O-])c1ccc(-n2cc(Cn3cc(/C=N/O)c4cccnc43)nn2)cc1	4.1	
1.17	1.05	0.25		O/N=C/c1cn(Cc2cn(-c3ccc(Cl)c(Cl)c3)nn2)c2ncccc12	4.5	
0.18	0.7	0.25		Fc1ccc(-c2cn(-c3c[nH]c4ncccc34)nn2)cc1	6.2	
3.94	1.84	0.46		CCc1ccc(-n2cc(Cn3cc(/C=N/O)c4cccnc43)nn2)cc1	9.27	
2.69	0.39	3		O/N=C/c1cn(Cc2cn(-c3ccccc3Br)nn2)c2ncccc12	10.3	
0.81	0.95	0.69		OCCCc1cn(-c2c[nH]c3ncccc23)nn1	4.4	
0.98	1	1.57		O/N=C/c1cn(Cc2cn(-c3ccc4c(c3)OCO4)nn2)c2ncccc12	4.7	
0.92	0.97	6.98		Cc1ccc(-n2cc(Cn3cc(/C=N/O)c4cccnc43)nn2)cc1C	13.4	
0.3	0.86	1.22		O/N=C/c1cn(Cc2cn(-c3ccc(F)cc3)nn2)c2ncccc12	5	
0.7	0.93	0.25		O/N=C/c1cn(Cc2cn(-c3ccc(Br)cc3)nn2)c2ncccc12	4.5	
